Results on 32 compounds are retold here after ChEMBL document CHEMBL4041527, “Disulfide Bond-Containing Ajoene Analogues As Novel Quorum Sensing Inhibitors of Pseudomonas aeruginosa” (J Med Chem, 2017).

Calls of active or inactive are those of the source. The calls are words filed in the database; no cut-off is given here.

In general, IC50 refers to the point on the concentration scale where inhibition reaches its midpoint. As usually defined, the inhibition is the drop in the measured response relative to a control, in per cent.

Series [1] is described as follows: (§1) Inhibition of quorum sensing LasI synthase in Pseudomonas aeruginosa PAO1 harboring reporter plasmid lasB-gfp assessed as reduction in lasB expression measured every 15 mins for 12 hrs by GFP-fluorescence assay.
Series [2] concerns Pseudomonas aeruginosa. The series is described as follows: Growth inhibition of Pseudomonas aeruginosa PAO1 harboring reporter plasmid lasB-gfp.
The subject of series [3] is Pseudomonas aeruginosa PAO1. Kind of series: Inhibition of quorum sensing LasI synthase in Pseudomonas aeruginosa PAO1 harboring reporter plasmid lasB-gfp assessed as reduction in lasB expression at 10 uM measured every 15 mins for 12 hrs by GFP-fluorescence assay.
The test system of series [4] is Pseudomonas aeruginosa PAO1. Described as §1.
Series [5] has as its target T1, HTH-type quorum-sensing regulator RhlR (Pseudomonas aeruginosa (strain ATCC 15692 / PAO1 / 1C / PRS 101 / LMG12228), UniProt P54292).
T1 sequence (P54292 whole entry): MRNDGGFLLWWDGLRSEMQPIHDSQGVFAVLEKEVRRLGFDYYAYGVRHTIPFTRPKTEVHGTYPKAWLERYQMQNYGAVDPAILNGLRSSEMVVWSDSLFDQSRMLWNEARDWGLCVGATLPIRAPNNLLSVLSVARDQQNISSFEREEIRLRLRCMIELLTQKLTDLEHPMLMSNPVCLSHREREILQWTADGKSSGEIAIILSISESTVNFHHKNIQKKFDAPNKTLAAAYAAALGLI
Kind of series: Inhibition of quorum sensing regulator protein RhlR in Pseudomonas aeruginosa PAO1 harboring reporter plasmid rhlA-gfp assessed as reduction in rhlA expression measured every 15 mins for 12 hrs by GFP-fluorescence assay.

For series [6], the system named is Pseudomonas aeruginosa PAO1. Kind of series: Inhibition of quorum sensing LasI synthase in Pseudomonas aeruginosa PAO1 harboring reporter plasmid lasB-gfp at 10 uM in presence of bovine serum albumin measured after 18 hrs by GFP-fluorescence assay. In a few lines: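 BSA dissolved in ABTGC at 100 mg/mL, then 2-fold serially diluted across rows; compound final 10 µM. PAO1-lasB-gfp, grown overnight in LB, added at OD600 0.02 in ABTGC. GFP/OD read after 18 h at 37 °C.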

The subject of series [7] is Pseudomonas aeruginosa PAO1. Kind of series: Inhibition of quorum sensing LasI synthase in wild-type Pseudomonas aeruginosa PAO1 assessed as reduction in elastase production at 10 uM incubated for 24 hrs measured every 10 mins for 3 hrs by BODIPY fluorophore-labelled DQ elastin conjugate based fluorescence assay. The essentials: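 PAO1 wild type, with ∆lasI∆rhlI as negative control, diluted to OD600 0.01 in 5 mL ABTGC with 10 µM compound. Grown 24 h at 37 °C, 200 rpm. Cleared supernatant assayed with BODIPY FL-labelled DQ elastin; fluorescence (ex 490/em 520 nm) read every 10 min for 3 h. Student's t test, mean ± SD.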

Series [8] has as its system Pseudomonas aeruginosa. The series is described as follows: Antibacterial activity against Pseudomonas aeruginosa in bacterial coated silicone implanted BALB/c mouse assessed as reduction in biofilm formation at 10 uM measured at 24 hrs post infection. Format: functional. In a few lines:
(§2)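 Female BALB/c mice, 8 weeks old. A 4 mm silicone tube was incubated 18 h at 37 °C in 0.9% NaCl with P. aeruginosa (OD600 0.1), then inserted into the peritoneal cavity under ketamine/xylazine. At 2 h post-infection, 200 µL of 10 µM compound (EtOH stock diluted in 20% hydroxypropyl-β-cyclodextrin/saline) was injected at the implant site; vehicle for controls. At 24 h, CFU/mL counted from sonicated implants and homogenized spleens on LB; Mann-Whitney U test.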

Series [9] can be described thus: Inhibition of quorum sensing regulator protein pqsR in Pseudomonas aeruginosa PAO1 harboring reporter plasmid pqsA-gfp assessed as reduction in pqsA expression measured every 15 mins for 12 hrs by GFP-fluorescence assay.
Series [10] addresses T2, HTH-type quorum-sensing regulator RhlR (Pseudomonas aeruginosa (strain ATCC 15692 / PAO1 / 1C / PRS 101 / LMG12228)) (UniProt P54292).
T2 sequence (whole entry): T1 sequence (P54292 whole entry)
The series is described as follows: Inhibition of quorum sensing regulator protein RhlR in wild-type Pseudomonas aeruginosa PAO1 assessed as reduction in pyocyanin level at 10 uM after 48 hrs. In a few lines: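 PAO1 wild type, with ∆lasI∆rhlI as negative control, standardized to OD600 0.1 and diluted 100-fold into 25 mL King's medium with 10 µM compound. Grown 48 h at 37 °C, 200 rpm; final OD600 read. Pyocyanin extracted from supernatant with chloroform then 0.2 M HCl; absorbance read on the aqueous layer. Student's t test.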

In series [11] the test system is Pseudomonas aeruginosa. The series is described as follows: Antibacterial activity against Pseudomonas aeruginosa infected in BALB/c mouse assessed as reduction in bacterial dissemination in spleen at 10 uM measured at 24 hrs post infection. It is filed as functional. The essentials: as §2
The target of series [12] is T2, HTH-type quorum-sensing regulator RhlR (Pseudomonas aeruginosa (strain ATCC 15692 / PAO1 / 1C / PRS 101 / LMG12228)). Kind of series: Inhibition of quorum sensing regulator protein RhlR in wild-type Pseudomonas aeruginosa PAO1 assessed as reduction in rhamnolipid level at 10 uM after 24 hrs relative to control. The essentials:
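PAO1 subculture diluted 100-fold into ABTGC (OD600 0.1) with 10 µM compound, ∆lasI∆rhlI as negative control. Grown 24 h at 37 °C, 200 rpm; final OD600 read. Supernatant extracted twice with diethyl ether and rhamnolipid quantified by a modified orcinol method. Student's t test, mean ± SD.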

The test system of series [13] is Pseudomonas aeruginosa. The series is described as follows: Effect on GFP fluorescence output signal in Pseudomonas aeruginosa PAO1 at 10 uM measured every 15 mins for 12 hrs. It is filed as ADME. The essentials:
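PAO1-gfp control strain, handled as the lasB-gfp reporter assay. Overnight LB culture diluted in ABTGC to OD600 0.02 and mixed with compound, final 10 µM, DMSO 0.1% final. Incubated at 37 °C; OD600 and GFP fluorescence (ex 485/em 535 nm) read every 15 min for at least 12 h, in triplicate.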

Series [14] relates to RAW264.7. Kind of series: Cytotoxicity against mouse RAW264.7 cells at 100 uM measured after 16 hrs by Alamar blue assay. It is filed as cell-based. The conditions noted are these: raw264.7, 16 h. In a few lines: (§3)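 RAW264.7 macrophages in DMEM with 10% FBS, 1 × 10^5 per well, grown 16 h. Cells were washed with PBS and exposed to compound at 0, 0.01, 0.1, 1, 10 or 100 µM for 16 h at 37 °C, 5% CO2. Alamar Blue added, 3 h incubation, OD595 read. Triplicates, mean±s.d., compared with DMSO.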
(In general: Resazurin is reduced to fluorescent resorufin, in cell work by metabolically active cells.)

In series [15] the test system is RAW264.7. Kind of series: Cytotoxicity against mouse RAW264.7 cells at 0.01 to 10 uM measured after 16 hrs by Alamar blue assay. To be noted: raw264.7, 16 h. It is filed as cell-based. In a few lines: as §3

As to `Clc1ccc(SSc2nc3ccc(Cl)cc3s2)cc1`, in series [1], the IC50 stood at 3250 nM. Moreover, the “growth inhibition (GI)” value in series [2] is “Non-Toxic”.
`Cc1ccc2nc(SSc3nc4ccc(C)cc4s3)sc2c1`: the IC50 in series [1] is 16900 nM. In addition, the “growth inhibition (GI)” value in series [2] was “Non-Toxic”.
Take `C=CCSSc1ccccc1C(=O)OC`: the “growth inhibition (GI)” value in series [2] is on record as “Non-Toxic”. The inhibition entry in [3] was “inactive”.
For `C=CCSc1nc2ccccc2s1`, the inhibition entry in [4] was “inactive”. In addition, the “growth inhibition (GI)” value in series [2] is “Non-Toxic”.
Regarding `CCOC(=S)SCC#N`, the IC50 in series [1] was 2140 nM. For the same compound, the inhibition entry in series [4] is “Dose-dependent effect”.
With `C=CCSSc1nc2ccc(Cl)cc2s1`, the IC50 in series [1] was determined as 780 nM. The “growth inhibition (GI)” value in series [2] was “Non-Toxic”.
For the compound `C=CCSS/C=C/C[S+]([O-])CC=C` (configuration not stated) [AJOENE], the values for the IC50 in series [5] and in series [1] were 50000 nM and 15000 nM, respectively. The “growth inhibition (GI)” value in [2] is recorded as “Non-Toxic”.
In the case of `O=C(NS(=O)(=O)c1ccccc1)c1ccccc1`, in series [1], the IC50 was 36200 nM. For the same compound, the inhibition entry in series [4] is “Dose-dependent effect”.
As for `CCCSc1nc2ccccc2s1`, the inhibition result in [4] is “inactive”. Also, the “growth inhibition (GI)” value in series [2] is listed as “Non-Toxic”.
Consider `Clc1ccc(Sc2nc3ccccc3s2)cc1`, for which the inhibition result in series [4] is “inactive”. The “growth inhibition (GI)” value in [2] is listed as “Non-Toxic”.
Consider `C[S+]([O-])CCCN=C=S` (configuration not stated), for which the IC50 in series [1] came out at 31000 nM. In addition, in [2], the “growth inhibition (GI)” value is on record as “Non-Toxic”.
The corresponding values for `FC(F)(F)c1ccc2nc(SSc3nc4ccc(C(F)(F)F)cc4s3)sc2c1` are 12100 nM and “Non-Toxic”.
The corresponding values for `COc1ccc(SSc2nc3ccccc3s2)cc1` are 1660 nM and “Non-Toxic”.
On to `c1ccc2sc(SSC3CCCCC3)nc2c1`, for which the IC50 in series [1] was determined as 6000 nM. For the same compound, the “growth inhibition (GI)” value in series [2] is reported as “Non-Toxic”.
Regarding `C=CCSSCc1ccccc1`, in series [1], the IC50 was determined as 20900 nM. Besides, the “growth inhibition (GI)” value in [2] is recorded as “Non-Toxic”.
Regarding `c1ccc2sc(SSc3nc4ccccc4s3)nc2c1` [BENZOTHIAZYL DISULFIDE], in series [1], the IC50 was 14500 nM. Also, the “growth inhibition (GI)” value in [2] is “Non-Toxic”.
In the case of `C=CCSSc1nnc(N)s1`, the IC50 in series [1] amounted to 2280 nM. Besides, the inhibition entry in [4] is “Dose-dependent effect”. Moreover, the “growth inhibition (GI)” value in series [2] was “Non-Toxic”.
Regarding `c1ccc(SSc2nc3ccccc3s2)cc1`, the IC50 in [1] was found to be 1340 nM. In addition, the “growth inhibition (GI)” value in series [2] was “Non-Toxic”.
In the case of `CCOc1ccc2nc(SSc3nc4ccc(OCC)cc4s3)sc2c1`, the IC50 in [1] stood at 45400 nM. Besides, the “growth inhibition (GI)” value in series [2] is given as “Non-Toxic”.
For the compound `C=CCCSc1nc2ccccc2s1`, the inhibition result in series [4] was “inactive”. The “growth inhibition (GI)” value in series [2] is given as “Non-Toxic”.
Consider `CCCSSc1nc2ccccc2s1`, for which the IC50 in series [1] worked out at 2200 nM. The “growth inhibition (GI)” value in series [2] is given as “Non-Toxic”.
As for `C=CCSSc1nc2ccc(C)cc2s1`, the IC50 in series [1] was determined as 1120 nM. In series [2], the “growth inhibition (GI)” value is recorded as “Non-Toxic”.
Consider `C=CCSSc1nc2ccc(C(F)(F)F)cc2s1`, for which, in series [1], the IC50 is 1350 nM. In series [2], the “growth inhibition (GI)” value is on record as “Non-Toxic”.
For the compound `C=CCSSc1nnnn1-c1ccccc1`, the “growth inhibition (GI)” value in [2] was “Non-Toxic”. In [3], the inhibition result was “inactive”.
Regarding `C=CCSSc1nc2ccc(OCC)cc2s1`, the concentration for half-maximal inhibition (IC50) in series [1] came to 3580 nM. The “growth inhibition (GI)” value in [2] is on record as “Non-Toxic”.
As to `C=CCSSc1nc2ccccc2s1`, the IC50 was found to be 2030 nM in series [5], 330 nM in [9] and 980 nM in [1]. The inhibition entry in series [6], in series [7] and in series [10] was “Active” throughout. Besides, the outcome in series [8] and in series [11] was Active. The inhibition in [12] was 50%; in series [4] it was “Dose-dependent effect”. In series [2], the “growth inhibition (GI)” value is “Non-Toxic”. For the same compound, the Activity result was “Non-Toxic” in [13], “Toxic” in series [14] and “Non-Toxic” in [15].
For `C=CCSSc1nc2cc(OC)ccc2o1`, in series [1], the IC50 was 3450 nM. Moreover, the “growth inhibition (GI)” value in [2] is “Non-Toxic”.
`CCOc1ccc2nc(SSc3ccc(Cl)cc3)sc2c1`: the IC50 in series [1] was 720 nM. For the same compound, in series [2], the “growth inhibition (GI)” value was “Non-Toxic”.
For `FC(F)(F)c1ccc2nc(SSc3ccc(Cl)cc3)sc2c1`, the IC50 in [1] came out at 580 nM. Also, in series [2], the “growth inhibition (GI)” value is listed as “Non-Toxic”.
As for `C=CCSSc1nc2ccc(Cl)cc2o1`, the IC50 in [1] turned out to be 4080 nM. Besides, the “growth inhibition (GI)” value in series [2] was “Non-Toxic”.
On to `Clc1ccc(SSc2nc3ccccc3s2)cc1`, for which the inhibition result in series [6], in [7] and in [10] was “Active” in each case. Moreover, the outcome in [8] and in series [11] was Active. In addition, the inhibition in series [12] was determined as 50%. In addition, the IC50 in series [1] turned out to be 560 nM. The “growth inhibition (GI)” value in [2] was “Non-Toxic”. Further, the results for the Activity entry in series [13], in [14] and in series [15] were “Non-Toxic”, “Toxic” and “Non-Toxic”, respectively.
`Cc1ccc2nc(SSc3ccc(Cl)cc3)sc2c1`: the IC50 in series [1] worked out at 680 nM. In addition, the “growth inhibition (GI)” value in series [2] was “Non-Toxic”.
